# How the values were obtained:
# Rattus norvegicus [1] = assay: Concentration of compound in rat kidney after intravenous injection of 20 mg/kg benzyl-penicillin after 1 min; format: functional, organism-based; parameters: dose 20 mg/kg
# Outline: (§1)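 Male Sprague-Dawley rats (200-250 g), conscious, received 60 µmol/kg (equimolar to 20 mg/kg benzylpenicillin) by tail-vein injection. Benzylpenicillin K was given in water/ethanol/propylene glycol, and the delivery systems in ethanol:propylene glycol 7:3, at 20 mg/mL. Rats were decapitated at set times (4-6 per point), with trunk blood heparinized and brain, kidney, liver and lung frozen. Benzylpenicillin was measured by disk microbioassay (Bacillus subtilis ATCC 6633) after >5-volume sterile-water dilution or homogenization, against matrix calibration curves; assay limit 0.05 µg/mL.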
# Rattus norvegicus [2] = assay: Concentration of compound in rat kidney after intravenous injection of 20 mg/kg benzyl-penicillin after 20 min; format: functional, organism-based; parameters: dose 20 mg/kg; outline: as §1
# Rattus norvegicus [3] = assay: Concentration of compound in rat kidney after intravenous injection of 20 mg/kg benzyl-penicillin after 3 min; format: functional, organism-based; parameters: dose 20 mg/kg; outline: as §1
# Rattus norvegicus [4] = assay: Concentration of compound in rat kidney after intravenous injection of 20 mg/kg benzyl-penicillin after 40 min; format: functional, organism-based; parameters: dose 20 mg/kg; outline: as §1
# Rattus norvegicus [5] = assay: Concentration of compound in rat kidney after intravenous injection of 20 mg/kg benzyl-penicillin after 5 min; format: functional, organism-based; parameters: dose 20 mg/kg; outline: as §1
# Rattus norvegicus [6] = assay: Concentration of compound in rat kidney after intravenous injection of 20 mg/kg benzyl-penicillin after 60 min; format: functional, organism-based; parameters: dose 20 mg/kg; outline: as §1
# Rattus norvegicus [7] = assay: Concentration of compound in rat kidney after intravenous injection of 20 mg/kg benzyl-penicillin after 10 min; format: functional, organism-based; parameters: dose 20 mg/kg; outline: as §1
# Rattus norvegicus [8] = assay: Concentration of compound in rat liver after intravenous injection of 20 mg/kg benzyl-penicillin after 1 min; format: functional, organism-based; parameters: dose 20 mg/kg; outline: as §1
# Rattus norvegicus [9] = assay: Concentration of compound in rat liver after intravenous injection of 20 mg/kg benzyl-penicillin after 10 min; format: functional, organism-based; parameters: dose 20 mg/kg; outline: as §1
# Rattus norvegicus [10] = assay: Concentration of compound in rat liver after intravenous injection of 20 mg/kg benzyl-penicillin after 20 min; format: functional, organism-based; parameters: dose 20 mg/kg; outline: as §1
# Rattus norvegicus [11] = assay: Concentration of compound in rat liver after intravenous injection of 20 mg/kg benzyl-penicillin after 3 min; format: functional, organism-based; parameters: dose 20 mg/kg; outline: as §1
# Rattus norvegicus [12] = assay: Concentration of compound in rat liver after intravenous injection of 20 mg/kg benzyl-penicillin after 40 min; format: functional, organism-based; parameters: dose 20 mg/kg; outline: as §1
# Rattus norvegicus [13] = assay: Concentration of compound in rat liver after intravenous injection of 20 mg/kg benzyl-penicillin after 5 min; format: functional, organism-based; parameters: dose 20 mg/kg; outline: as §1
# Rattus norvegicus [14] = assay: Concentration of compound in rat blood after intravenous injection of 20 mg/kg benzyl-penicillin after 1 min; format: functional, organism-based; parameters: dose 20 mg/kg; outline: as §1
# Rattus norvegicus [15] = assay: Concentration of compound in rat blood after intravenous injection of 20 mg/kg benzyl-penicillin after 10 min; format: functional, organism-based; parameters: dose 20 mg/kg; outline: as §1
# Rattus norvegicus [16] = assay: Concentration of compound in rat blood after intravenous injection of 20 mg/kg benzyl-penicillin after 20 min; format: functional, organism-based; parameters: dose 20 mg/kg; outline: as §1
# Rattus norvegicus [17] = assay: Concentration of compound in rat blood after intravenous injection of 20 mg/kg benzyl-penicillin after 3 min; format: functional, organism-based; parameters: dose 20 mg/kg; outline: as §1
# Rattus norvegicus [18] = assay: Concentration of compound in rat blood after intravenous injection of 20 mg/kg benzyl-penicillin after 40 min; format: functional, organism-based; parameters: dose 20 mg/kg; outline: as §1
# Rattus norvegicus [19] = assay: Concentration of compound in rat blood after intravenous injection of 20 mg/kg benzyl-penicillin after 5 min; format: functional, organism-based; parameters: dose 20 mg/kg; outline: as §1
# Rattus norvegicus [20] = assay: Concentration of compound in rat blood after intravenous injection of 20 mg/kg benzyl-penicillin after 60 min; format: functional, organism-based; parameters: dose 20 mg/kg; outline: as §1
# Rattus norvegicus [21] = assay: Concentration of compound in rat brain after intravenous injection of 20 mg/kg benzyl-penicillin after 1 min; format: functional, organism-based; parameters: dose 20 mg/kg; outline: as §1
# Rattus norvegicus [22] = assay: Concentration of compound in rat brain after intravenous injection of 20 mg/kg benzyl-penicillin after 10 min; format: functional, organism-based; parameters: dose 20 mg/kg; outline: as §1
# Rattus norvegicus [23] = assay: Concentration of compound in rat brain after intravenous injection of 20 mg/kg benzyl-penicillin after 3 min; format: functional, organism-based; parameters: dose 20 mg/kg; outline: as §1
# Rattus norvegicus [24] = assay: Concentration of compound in rat brain after intravenous injection of 20 mg/kg benzyl-penicillin after 5 min; format: functional, organism-based; parameters: dose 20 mg/kg; outline: as §1
# Rattus norvegicus [25] = assay: Concentration of compound in rat liver after intravenous injection of 20 mg/kg benzyl-penicillin after 60 min; format: functional, organism-based; parameters: dose 20 mg/kg; outline: as §1
# Rattus norvegicus [26] = assay: Concentration of compound in rat lung after intravenous injection of 20 mg/kg benzyl-penicillin after 1 min; format: functional, organism-based; parameters: dose 20 mg/kg; outline: as §1
# Rattus norvegicus [27] = assay: Concentration of compound in rat lung after intravenous injection of 20 mg/kg benzyl-penicillin after 10 min; format: functional, organism-based; parameters: dose 20 mg/kg; outline: as §1
# Rattus norvegicus [28] = assay: Concentration of compound in rat lung after intravenous injection of 20 mg/kg benzyl-penicillin after 20 min; format: functional, organism-based; parameters: dose 20 mg/kg; outline: as §1
# Rattus norvegicus [29] = assay: Concentration of compound in rat lung after intravenous injection of 20 mg/kg benzyl-penicillin after 3 min; format: functional, organism-based; parameters: dose 20 mg/kg; outline: as §1
# Rattus norvegicus [30] = assay: Concentration of compound in rat lung after intravenous injection of 20 mg/kg benzyl-penicillin after 40 min; format: functional, organism-based; parameters: dose 20 mg/kg; outline: as §1
# Rattus norvegicus [31] = assay: Concentration of compound in rat lung after intravenous injection of 20 mg/kg benzyl-penicillin after 5 min; format: functional, organism-based; parameters: dose 20 mg/kg; outline: as §1
# Rattus norvegicus [32] = assay: Concentration of compound in rat lung after intravenous injection of 20 mg/kg benzyl-penicillin after 60 min; format: functional, organism-based; parameters: dose 20 mg/kg; outline: as §1
# [33] = Half-life for disappearance of compound from dog whole blood; format: ADME, organism-based, Canis lupus familiaris
# Outline: (§2)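 Freshly collected whole blood, or 10% w/v brain homogenate in pH 7.4 phosphate buffer (ionic strength 0.15), was prewarmed to 37 °C. Compound was spiked from an 8 mM DMSO stock to 40 µM final. Timed samples were quenched in 8% DMSO/acetonitrile, centrifuged, filtered and analyzed by reversed-phase C8 HPLC with UV detection. K came from linear regression of log peak height versus time, with t1/2 derived from it. Values are mean ± SE of three determinations in different animal samples.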
# [34] = Half-life for disappearance of compound from human whole blood; format: ADME, organism-based; outline: as §2
# [35] = Half-life for disappearance of compound from rabbit 10% brain homogenate; format: ADME, Oryctolagus cuniculus; outline: as §2
# [36] = Half-life for disappearance of compound from rabbit whole blood; format: ADME, organism-based, Oryctolagus cuniculus; outline: as §2
# [37] = Half-life for disappearance of compound from rat 10% brain homogenate; format: ADME; outline: as §2
# [38] = Half-life for disappearance of compound from rat whole blood; format: ADME, organism-based; outline: as §2
# Canis familiaris = organism: Canis familiaris; assay: Pseudo first-order rate constant (K) for disappearance of compound from dog whole blood; format: ADME, organism-based, Canis lupus familiaris; outline: as §2
# Homo sapiens = organism: Homo sapiens; assay: Pseudo first-order rate constant (K) for disappearance of compound from human whole blood; format: ADME, organism-based; outline: as §2
# Oryctolagus cuniculus [39] = organism: Oryctolagus cuniculus; assay: Pseudo first-order rate constant (K) for disappearance of compound from rabbit 10% brain homogenate; format: ADME
# Outline: (§3)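 Freshly collected whole blood (rat trunk blood; rabbit) or 10% w/v brain homogenate made in pH 7.4 phosphate buffer (μ = 0.15), prewarmed to 37 °C. Compound added from 8 mM DMSO stock to a final 40 μM. Timed 0.3 mL samples were quenched in 8% DMSO/acetonitrile, centrifuged, filtered and analysed by reversed-phase C8 HPLC-UV. K came from linear regression of log peak height versus time; n=3 animal samples.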
# Oryctolagus cuniculus [40] = organism: Oryctolagus cuniculus; assay: Pseudo first-order rate constant (K) for disappearance of compound from rabbit whole blood; format: ADME, organism-based; outline: as §3
# Rattus norvegicus [41] = organism: Rattus norvegicus; assay: Pseudo first-order rate constant (K) for disappearance of compound from rat 10% brain homogenate; format: ADME; outline: as §3
# [42] = Pseudo first-order rate constant (K) for disappearance of compound from rat whole blood; format: ADME, tissue-based; outline: as §3
# Rattus norvegicus [43] = assay: Concentration of compound in rat brain after intravenous injection of 20 mg/kg benzyl-penicillin after 60 min;Below detection limit.; format: functional, organism-based; parameters: dose 20 mg/kg; outline: as §1
# Rattus norvegicus [44] = assay: Concentration of compound in rat brain after intravenous injection of 20 mg/kg benzyl-penicillin after 20 min;Below detection limit.; format: functional, organism-based; parameters: dose 20 mg/kg; outline: as §1
# Rattus norvegicus [45] = assay: Concentration of compound in rat brain after intravenous injection of 20 mg/kg benzyl-penicillin after 40 min;Below detection limit.; format: functional, organism-based; parameters: dose 20 mg/kg; outline: as §1
smiles,measurement,setting,value
CC1(C)S[C@@H]2[C@H](NC(=O)Cc3ccccc3)C(=O)N2[C@H]1C(=O)O,Concentration,Rattus norvegicus [1],33.6 µg/mL
same,Concentration,Rattus norvegicus [2],20.8 µg/mL
same,Concentration,Rattus norvegicus [3],120 µg/mL
same,Concentration,Rattus norvegicus [4],6.2 µg/mL
same,Concentration,Rattus norvegicus [5],88.5 µg/mL
same,Concentration,Rattus norvegicus [6],1.1 µg/mL
same,Concentration,Rattus norvegicus [7],27.6 µg/mL
same,Concentration,Rattus norvegicus [8],15.1 µg/mL
same,Concentration,Rattus norvegicus [9],17.7 µg/mL
same,Concentration,Rattus norvegicus [10],7.5 µg/mL
same,Concentration,Rattus norvegicus [11],38.9 µg/mL
same,Concentration,Rattus norvegicus [12],2.9 µg/mL
same,Concentration,Rattus norvegicus [13],30.7 µg/mL
same,Concentration,Rattus norvegicus [14],64.6 µg/mL
same,Concentration,Rattus norvegicus [15],8.5 µg/mL
same,Concentration,Rattus norvegicus [16],2.8 µg/mL
same,Concentration,Rattus norvegicus [17],25.2 µg/mL
same,Concentration,Rattus norvegicus [18],1.3 µg/mL
same,Concentration,Rattus norvegicus [19],22.8 µg/mL
same,Concentration,Rattus norvegicus [20],0.4 µg/mL
same,Concentration,Rattus norvegicus [21],2.7 µg/mL
same,Concentration,Rattus norvegicus [22],0.3 µg/mL
same,Concentration,Rattus norvegicus [23],1.3 µg/mL
same,Concentration,Rattus norvegicus [24],0.9 µg/mL
same,Concentration,Rattus norvegicus [25],0.7 µg/mL
same,Concentration,Rattus norvegicus [26],52.5 µg/mL
same,Concentration,Rattus norvegicus [27],9.5 µg/mL
same,Concentration,Rattus norvegicus [28],2.3 µg/mL
same,Concentration,Rattus norvegicus [29],30.3 µg/mL
same,Concentration,Rattus norvegicus [30],1.4 µg/mL
same,Concentration,Rattus norvegicus [31],22.4 µg/mL
same,Concentration,Rattus norvegicus [32],0.7 µg/mL
CN1C=CCC(C(=O)NCCOC(=O)C2N3C(=O)C(NC(=O)Cc4ccccc4)C3SC2(C)C)=C1 (stereo not given),half-life,[33],5.7 min
same,half-life,[34],19.4 min
same,half-life,[35],4.6 min
same,half-life,[36],1.3 min
same,half-life,[37],5.7 min
same,half-life,[38],0.3 min
same,K,Canis familiaris,0.123 min⁻¹
same,K,Homo sapiens,0.037 min⁻¹
same,K,Oryctolagus cuniculus [39],0.152 min⁻¹
same,K,Oryctolagus cuniculus [40],0.553 min⁻¹
same,K,Rattus norvegicus [41],0.125 min⁻¹
same,K,[42],2.712 min⁻¹
same,Concentration,Rattus norvegicus [43],Below limit of detection
same,Concentration,Rattus norvegicus [14],5 µg/mL
same,Concentration,Rattus norvegicus [15],4.9 µg/mL
same,Concentration,Rattus norvegicus [16],0.8 µg/mL
same,Concentration,Rattus norvegicus [17],7.3 µg/mL
same,Concentration,Rattus norvegicus [18],0.3 µg/mL
same,Concentration,Rattus norvegicus [19],3.8 µg/mL
same,Concentration,Rattus norvegicus [20],0.2 µg/mL
same,Concentration,Rattus norvegicus [21],0.2 µg/mL
same,Concentration,Rattus norvegicus [22],0.1 µg/mL
same,Concentration,Rattus norvegicus [44],Below limit of detection
same,Concentration,Rattus norvegicus [23],0.3 µg/mL
same,Concentration,Rattus norvegicus [45],Below limit of detection
same,Concentration,Rattus norvegicus [24],0.2 µg/mL
C[n+]1cccc(C(=O)OCCOC(=O)C2N3C(=O)C(NC(=O)Cc4ccccc4)C3SC2(C)C)c1.[I-] (stereo not given),half-life,[33],11.5 min
same,half-life,[34],6.7 min
same,half-life,[35],16.7 min
same,half-life,[36],2 min
same,half-life,[37],28.2 min
same,half-life,[38],1.6 min
same,K,Canis familiaris,0.061 min⁻¹
same,K,Homo sapiens,0.105 min⁻¹
same,K,Oryctolagus cuniculus [39],0.043 min⁻¹
same,K,Oryctolagus cuniculus [40],0.33 min⁻¹
same,K,Rattus norvegicus [41],0.025 min⁻¹
same,K,[42],0.435 min⁻¹

# Reference: ChEMBL document CHEMBL1124553, “Brain-specific chemical delivery systems for beta-lactam antibiotics. In vitro and in vivo studies of some dihydropyridine and dihydroisoquinoline derivatives of benzylpenicillin in rats” (J Med Chem, 1989)
